Results published in ChEMBL document CHEMBL3779892, “Increasing the binding affinity of VEGFR-2 inhibitors by extending their hydrophobic interaction with the active site: Design, synthesis and biological evaluation of 1-substituted-4-(4-methoxybenzyl)phthalazine derivatives” (Eur J Med Chem, 2016).

Tests used:
Format in all cases: functional
T47D = test: Growth inhibition of human T47D cells at 10 uM after 48 hrs by sulforhodamine B assay; conditions: read-out: GI
Outline: (§1)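 NCI-60 panel, adherent cells grown in RPMI 1640 with 5% FBS and 2 mM L-glutamine, plated at 5000–40,000 cells/well and preincubated 24 h at 37 °C, 5% CO2. 10 µM final compound from DMSO stock, triplicate wells, 48 h. Fixed with cold TCA (10% final, 60 min, 4 °C) and stained with 0.4% SRB. Absorbance read at 515 nm; growth calculated against time-zero and control wells.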

MDA-MB-468 = test: Growth inhibition of human MDA-MB-468 cells at 10 uM after 48 hrs by sulforhodamine B assay; conditions: MDA-MB-468, 48 h, read-out: GI
Outline: (§2)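 Run at NCI on the 60-line panel. Cells grown in RPMI 1640 with 5% FBS and 2 mM L-glutamine, plated at 5000–40,000 cells/well by doubling time, and held 24 h at 37 °C before dosing. Drug (DMSO stock) given at a single final 10 µM in triplicate wells for 48 h. Adherent cells fixed with cold TCA (10% final), suspension cells with 16% TCA. SRB stain read at 515 nm. Percent growth from Tz, C and Ti.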

MDA-MB-231 = test: Growth inhibition of human MDA-MB-231 cells at 10 uM after 48 hrs by sulforhodamine B assay; conditions: MDA-MB-231, 48 h, read-out: GI; outline: as §2
CCRF-CEM = test: Growth inhibition of human CCRF-CEM cells at 10 uM after 48 hrs by sulforhodamine B assay; conditions: read-out: GI; outline: as §2
K562 = test: Growth inhibition of human K562 cells at 10 uM after 48 hrs by sulforhodamine B assay; conditions: K562, 48 h, read-out: GI; outline: as §2
[1] = Growth inhibition of human RPMI8226 cells at 10 uM after 48 hrs by sulforhodamine B assay; conditions: RPMI-8226, 48 h, read-out: GI; outline: as §2
A549 = test: Growth inhibition of human A549 cells at 10 uM after 48 hrs by sulforhodamine B assay; conditions: A549, 48 h, read-out: GI; outline: as §2
[2] = Growth inhibition of human HOP62 cells at 10 uM after 48 hrs by sulforhodamine B assay; conditions: HOP-62, 48 h, read-out: GI; outline: as §2
NCI-H23 = test: Growth inhibition of human NCI-H23 cells at 10 uM after 48 hrs by sulforhodamine B assay; conditions: NCI-H23, 48 h, read-out: GI; outline: as §2
NCI-H322M = test: Growth inhibition of human NCI-H322M cells at 10 uM after 48 hrs by sulforhodamine B assay; conditions: read-out: GI; outline: as §2
NCI-H460 = test: Growth inhibition of human NCI-H460 cells at 10 uM after 48 hrs by sulforhodamine B assay; conditions: NCI-H460, 48 h, read-out: GI; outline: as §2
NCI-H522 = test: Growth inhibition of human NCI-H522 cells at 10 uM after 48 hrs by sulforhodamine B assay; conditions: NCI-H522, 48 h, read-out: GI; outline: as §2
HT-29 = test: Growth inhibition of human HT-29 cells at 10 uM after 48 hrs by sulforhodamine B assay; conditions: HT-29, 48 h, read-out: GI; outline: as §2
KM12 = test: Growth inhibition of human KM12 cells at 10 uM after 48 hrs by sulforhodamine B assay; conditions: KM12, 48 h, read-out: GI; outline: as §2
[3] = Growth inhibition of human SF295 cells at 10 uM after 48 hrs by sulforhodamine B assay; conditions: SF-295, 48 h, read-out: GI; outline: as §2
[4] = Growth inhibition of human SF539 cells at 10 uM after 48 hrs by sulforhodamine B assay; conditions: SF-539, 48 h, read-out: GI; outline: as §2
[5] = Growth inhibition of human SNB19 cells at 10 uM after 48 hrs by sulforhodamine B assay; conditions: SNB-19, 48 h, read-out: GI; outline: as §2
[6] = Growth inhibition of human SNB75 cells at 10 uM after 48 hrs by sulforhodamine B assay; conditions: SNB-75, 48 h, read-out: GI; outline: as §2
[7] = Growth inhibition of human LOXIMVI cells at 10 uM after 48 hrs by sulforhodamine B assay; conditions: LOX IMVI, read-out: GI; outline: as §2
M14 = test: Growth inhibition of human M14 cells at 10 uM after 48 hrs by sulforhodamine B assay; conditions: M14, 48 h, read-out: GI; outline: as §2
MDA-MB-435 = test: Growth inhibition of human MDA-MB-435 cells at 10 uM after 48 hrs by sulforhodamine B assay; conditions: MDA-MB-435, 48 h, read-out: GI; outline: as §2
SK-MEL-28 = test: Growth inhibition of human SK-MEL-28 cells at 10 uM after 48 hrs by sulforhodamine B assay; conditions: SK-MEL-28, 48 h, read-out: GI; outline: as §2
[8] = Growth inhibition of human UACC257 cells at 10 uM after 48 hrs by sulforhodamine B assay; conditions: UACC-257, 48 h, read-out: GI; outline: as §1
[9] = Growth inhibition of human OVCAR4 cells at 10 uM after 48 hrs by sulforhodamine B assay; conditions: OVCAR-4, 48 h, read-out: GI; outline: as §2
[10] = Growth inhibition of human OVCAR5 cells at 10 uM after 48 hrs by sulforhodamine B assay; conditions: OVCAR-5, 48 h, read-out: GI; outline: as §2
[11] = Growth inhibition of human OVCAR8 cells at 10 uM after 48 hrs by sulforhodamine B assay; conditions: OVCAR-8, 48 h, read-out: GI; outline: as §2
[12] = Growth inhibition of human NCI-ADR-RES cells at 10 uM after 48 hrs by sulforhodamine B assay; conditions: read-out: GI; outline: as §2
A498 = test: Growth inhibition of human A498 cells at 10 uM after 48 hrs by sulforhodamine B assay; conditions: A498, 48 h, read-out: GI; outline: as §2
[13] = Growth inhibition of human Caki1 cells at 10 uM after 48 hrs by sulforhodamine B assay; conditions: CAKI-1, 48 h, read-out: GI; outline: as §2
SN12C = test: Growth inhibition of human SN12C cells at 10 uM after 48 hrs by sulforhodamine B assay; conditions: read-out: GI; outline: as §2
[14] = Growth inhibition of human TK10 cells at 10 uM after 48 hrs by sulforhodamine B assay; conditions: TK-10, 48 h, read-out: GI; outline: as §1
[15] = Growth inhibition of human UO31 cells at 10 uM after 48 hrs by sulforhodamine B assay; conditions: UO-31, 48 h, read-out: GI; outline: as §1
[16] = Growth inhibition of human PC3 cells at 10 uM after 48 hrs by sulforhodamine B assay; conditions: PC-3, 48 h, read-out: GI; outline: as §2
[17] = Growth inhibition of human DU145 cells at 10 uM after 48 hrs by sulforhodamine B assay; conditions: DU-145, 48 h, read-out: GI; outline: as §2
MCF7 = test: Growth inhibition of human MCF7 cells at 10 uM after 48 hrs by sulforhodamine B assay; conditions: MCF7, 48 h, read-out: GI; outline: as §2
[18] = Growth inhibition of human Hs 578T cells at 10 uM after 48 hrs by sulforhodamine B assay; conditions: read-out: GI; outline: as §2

Row | SMILES | inhibition of growth at 10 µM (T47D) [%] | inhibition of growth at 10 µM (MDA-MB-468) [%] | inhibition of growth at 10 µM (MDA-MB-231) [%] | inhibition of growth at 10 µM (CCRF-CEM) [%] | inhibition of growth at 10 µM (K562) [%] | inhibition of growth at 10 µM [1] [%] | inhibition of growth at 10 µM (A549) [%] | inhibition of growth at 10 µM [2] [%] | inhibition of growth at 10 µM (NCI-H23) [%] | inhibition of growth at 10 µM (NCI-H322M) [%] | inhibition of growth at 10 µM (NCI-H460) [%] | inhibition of growth at 10 µM (NCI-H522) [%] | inhibition of growth at 10 µM (HT-29) [%] | inhibition of growth at 10 µM (KM12) [%] | inhibition of growth at 10 µM [3] [%] | inhibition of growth at 10 µM [4] [%] | inhibition of growth at 10 µM [5] [%] | inhibition of growth at 10 µM [6] [%] | inhibition of growth at 10 µM [7] [%] | inhibition of growth at 10 µM (M14) [%] | also measured
1 | COc1ccc(Cc2nnc(Nc3ccc(NC(=O)Nc4cccc(Cl)c4)cc3)c3ccccc23)cc1 | 39 | < 30 | < 30 | 41 | 30 | 31 | 35 | < 30 | < 30 | < 30 | < 30 | 57 | < 30 | < 30 | < 30 | < 30 | < 30 | < 30 | < 30 | < 30 | inhibition of growth at 10 µM (MDA-MB-435): < 30%; inhibition of growth at 10 µM (SK-MEL-28): < 30%; inhibition of growth at 10 µM [8]: < 30%; inhibition of growth at 10 µM [9]: < 30%; inhibition of growth at 10 µM [10]: < 30%; inhibition of growth at 10 µM [11]: < 30%; inhibition of growth at 10 µM [12]: < 30%; inhibition of growth at 10 µM (A498): < 30%; inhibition of growth at 10 µM [13]: < 30%; inhibition of growth at 10 µM (SN12C): < 30%; inhibition of growth at 10 µM [14]: < 30%; inhibition of growth at 10 µM [15]: < 30%; inhibition of growth at 10 µM [16]: 32%; inhibition of growth at 10 µM [17]: < 30%; inhibition of growth at 10 µM (MCF7): < 30%; inhibition of growth at 10 µM [18]: < 30%
2 | COc1ccc(Cc2nnc(Nc3ccc(NC(=O)Nc4ccc(Cl)cc4)cc3)c3ccccc23)cc1 | 37 | < 30 | 30 | 42 | < 30 | 75 | 33 | < 30 | < 30 | < 30 | 110 | 43 | 34 | 39 | 52 | 41 | 39 | 49 | < 30 | 30 | inhibition of growth at 10 µM (MDA-MB-435): < 30%; inhibition of growth at 10 µM (SK-MEL-28): < 30%; inhibition of growth at 10 µM [8]: < 30%; inhibition of growth at 10 µM [9]: < 30%; inhibition of growth at 10 µM [10]: < 30%; inhibition of growth at 10 µM [11]: < 30%; inhibition of growth at 10 µM [12]: < 30%; inhibition of growth at 10 µM (A498): 32%; inhibition of growth at 10 µM [13]: < 30%; inhibition of growth at 10 µM (SN12C): < 30%; inhibition of growth at 10 µM [14]: < 30%; inhibition of growth at 10 µM [15]: < 30%; inhibition of growth at 10 µM [16]: 31%; inhibition of growth at 10 µM [17]: < 30%; inhibition of growth at 10 µM (MCF7): 33%; inhibition of growth at 10 µM [18]: 75%
3 | COc1ccc(Cc2nnc(Nc3ccc(NC(=O)Nc4ccccc4Cl)cc3)c3ccccc23)cc1 | 52 | < 30 | < 30 | < 30 | < 30 | 33 | < 30 | < 30 | < 30 | < 30 | < 30 | 33 | < 30 | < 30 | < 30 | < 30 | < 30 | < 30 | < 30 | < 30 | inhibition of growth at 10 µM (MDA-MB-435): < 30%; inhibition of growth at 10 µM (SK-MEL-28): < 30%; inhibition of growth at 10 µM [8]: < 30%; inhibition of growth at 10 µM [9]: < 30%; inhibition of growth at 10 µM [10]: < 30%; inhibition of growth at 10 µM [11]: < 30%; inhibition of growth at 10 µM [12]: < 30%; inhibition of growth at 10 µM (A498): 44%; inhibition of growth at 10 µM [13]: < 30%; inhibition of growth at 10 µM (SN12C): < 30%; inhibition of growth at 10 µM [14]: < 30%; inhibition of growth at 10 µM [15]: < 30%; inhibition of growth at 10 µM [16]: < 30%; inhibition of growth at 10 µM [17]: < 30%; inhibition of growth at 10 µM (MCF7): 32%; inhibition of growth at 10 µM [18]: < 30%
